Source: paper PMC3582828 (European journal of medicinal chemistry, 2012)

How the values were obtained:
PDE8 = test: PDE enzyme assay; assay type: biochemical; details: selectivity ratio IC50 PDE8 / IC50 PDE5
PDE7 = test: PDE enzyme assay; assay type: biochemical; details: for IC50: read-out: PDE7 IC50, Data obtained by BPS Bioscience; for PDEX/PDE5 (PDE7): selectivity ratio IC50 PDE7 / IC50 PDE5
Method in brief: (§1)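 Each PDE was incubated at room temperature for 60 min in PDE assay buffer with 100 nM FAM-cGMP or FAM-cAMP substrate, 0.125 ng enzyme and test compound. A 1:100 binding-agent solution was then added for 60 min at room temperature.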

PDE3 = test: PDE enzyme assay; assay type: biochemical; details: for IC50: read-out: PDE3 IC50, Data obtained by BPS Bioscience; for PDEX/PDE5 (PDE3): selectivity ratio IC50 PDE3 / IC50 PDE5
Method in brief: as §1

PDE10 = PDE10 (Homo sapiens, UniProt Q9Y233); test: PDE enzyme assay; assay type: biochemical; details: selectivity ratio IC50 PDE10 / IC50 PDE5
Sequence of PDE10 (Q9Y233 whole entry): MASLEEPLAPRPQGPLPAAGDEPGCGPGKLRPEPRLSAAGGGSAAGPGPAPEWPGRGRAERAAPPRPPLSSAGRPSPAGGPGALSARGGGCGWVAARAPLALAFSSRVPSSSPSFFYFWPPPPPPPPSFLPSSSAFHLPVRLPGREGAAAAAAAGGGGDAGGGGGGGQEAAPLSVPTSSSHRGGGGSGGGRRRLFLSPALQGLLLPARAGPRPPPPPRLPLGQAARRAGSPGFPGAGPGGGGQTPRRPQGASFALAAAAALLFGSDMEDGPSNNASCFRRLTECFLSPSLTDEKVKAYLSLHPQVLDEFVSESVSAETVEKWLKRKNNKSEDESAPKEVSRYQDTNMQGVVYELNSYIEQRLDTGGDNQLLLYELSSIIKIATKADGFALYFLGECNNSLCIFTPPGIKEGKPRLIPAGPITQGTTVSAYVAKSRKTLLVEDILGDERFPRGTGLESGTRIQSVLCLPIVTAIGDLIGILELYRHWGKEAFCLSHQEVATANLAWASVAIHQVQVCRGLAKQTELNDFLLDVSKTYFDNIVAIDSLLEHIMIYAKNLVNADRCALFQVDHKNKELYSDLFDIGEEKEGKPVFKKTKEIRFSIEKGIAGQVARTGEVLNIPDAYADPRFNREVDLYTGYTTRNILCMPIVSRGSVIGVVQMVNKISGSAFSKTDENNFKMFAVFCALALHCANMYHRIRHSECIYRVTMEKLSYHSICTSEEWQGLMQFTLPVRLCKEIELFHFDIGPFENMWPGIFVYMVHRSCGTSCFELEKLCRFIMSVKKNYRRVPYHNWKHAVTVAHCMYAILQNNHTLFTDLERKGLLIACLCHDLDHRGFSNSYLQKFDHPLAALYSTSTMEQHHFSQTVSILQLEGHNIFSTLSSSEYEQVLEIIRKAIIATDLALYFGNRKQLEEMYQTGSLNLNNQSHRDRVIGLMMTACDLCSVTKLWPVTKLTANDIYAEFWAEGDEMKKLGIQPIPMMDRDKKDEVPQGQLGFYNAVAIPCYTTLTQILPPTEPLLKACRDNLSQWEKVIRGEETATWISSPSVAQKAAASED

APP/PS1 mice = test: 2-day radial arm water maze; assay type: in vivo, APP/PS1 mouse; details: 3 mg/kg, i.p., for 3 weeks; 3–4 month old APP/PS1 mice; vehicle ~3 errors
PDE9 = PDE9 (Homo sapiens, UniProt O76083); test: PDE enzyme assay; assay type: biochemical; details: selectivity ratio IC50 PDE9 / IC50 PDE5
Sequence of PDE9 (O76083 whole entry): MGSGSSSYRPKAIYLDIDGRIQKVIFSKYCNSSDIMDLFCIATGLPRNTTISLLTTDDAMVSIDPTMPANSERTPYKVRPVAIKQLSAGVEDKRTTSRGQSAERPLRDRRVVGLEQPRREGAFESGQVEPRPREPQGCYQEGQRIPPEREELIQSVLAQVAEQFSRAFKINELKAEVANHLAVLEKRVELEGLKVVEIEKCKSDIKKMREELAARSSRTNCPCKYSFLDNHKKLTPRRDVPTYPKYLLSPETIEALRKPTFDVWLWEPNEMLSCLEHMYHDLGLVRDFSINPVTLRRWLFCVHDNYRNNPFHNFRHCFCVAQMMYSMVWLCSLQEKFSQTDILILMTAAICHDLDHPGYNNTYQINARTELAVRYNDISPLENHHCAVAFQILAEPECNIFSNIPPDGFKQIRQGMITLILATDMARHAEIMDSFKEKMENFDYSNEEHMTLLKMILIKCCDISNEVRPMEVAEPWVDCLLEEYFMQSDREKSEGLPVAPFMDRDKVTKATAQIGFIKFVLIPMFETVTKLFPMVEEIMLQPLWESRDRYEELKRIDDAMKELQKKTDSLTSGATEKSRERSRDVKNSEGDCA

PDE4 = test: PDE enzyme assay; assay type: biochemical; details: for IC50: read-out: PDE4 IC50, Data obtained by BPS Bioscience; for PDEX/PDE5 (PDE4): selectivity ratio IC50 PDE4 / IC50 PDE5
Method in brief: as §1

PDE1 = test: PDE enzyme assay; assay type: biochemical; details: for IC50: read-out: PDE1 IC50, Data obtained by BPS Bioscience; for PDEX/PDE5 (PDE1): selectivity ratio IC50 PDE1 / IC50 PDE5
Method in brief: as §1

PDE11 = PDE11 (Homo sapiens, UniProt Q9HCR9); test: PDE enzyme assay; assay type: biochemical; details: selectivity ratio IC50 PDE11 / IC50 PDE5
Sequence of PDE11 (Q9HCR9 whole entry): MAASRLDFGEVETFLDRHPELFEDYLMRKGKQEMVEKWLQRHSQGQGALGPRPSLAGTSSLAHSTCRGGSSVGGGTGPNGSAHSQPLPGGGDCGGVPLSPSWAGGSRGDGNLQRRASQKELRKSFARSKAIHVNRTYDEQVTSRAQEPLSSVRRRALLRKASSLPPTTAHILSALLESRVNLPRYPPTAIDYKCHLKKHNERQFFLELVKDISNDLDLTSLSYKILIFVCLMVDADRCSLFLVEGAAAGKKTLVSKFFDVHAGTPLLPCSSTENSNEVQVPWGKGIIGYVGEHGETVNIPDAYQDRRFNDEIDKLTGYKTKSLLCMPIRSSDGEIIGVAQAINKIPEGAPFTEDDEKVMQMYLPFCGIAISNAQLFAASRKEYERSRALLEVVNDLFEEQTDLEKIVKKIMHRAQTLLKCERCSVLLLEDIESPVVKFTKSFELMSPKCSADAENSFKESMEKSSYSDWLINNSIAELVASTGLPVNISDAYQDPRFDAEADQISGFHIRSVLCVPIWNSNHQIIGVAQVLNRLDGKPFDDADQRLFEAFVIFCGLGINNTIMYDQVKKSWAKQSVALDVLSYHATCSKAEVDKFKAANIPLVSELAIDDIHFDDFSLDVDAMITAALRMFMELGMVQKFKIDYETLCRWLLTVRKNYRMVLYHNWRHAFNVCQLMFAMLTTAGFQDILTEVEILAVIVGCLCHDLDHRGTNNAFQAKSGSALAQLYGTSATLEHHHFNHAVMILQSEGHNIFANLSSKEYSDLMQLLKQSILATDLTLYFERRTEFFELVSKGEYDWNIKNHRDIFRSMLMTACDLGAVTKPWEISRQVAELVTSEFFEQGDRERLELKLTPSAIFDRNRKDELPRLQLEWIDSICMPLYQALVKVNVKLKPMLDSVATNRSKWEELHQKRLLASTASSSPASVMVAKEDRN

PDE2 = PDE2 (Homo sapiens, UniProt O00408); test: PDE enzyme assay; assay type: biochemical; details: selectivity ratio IC50 PDE2 / IC50 PDE5
Sequence of PDE2 (O00408 whole entry): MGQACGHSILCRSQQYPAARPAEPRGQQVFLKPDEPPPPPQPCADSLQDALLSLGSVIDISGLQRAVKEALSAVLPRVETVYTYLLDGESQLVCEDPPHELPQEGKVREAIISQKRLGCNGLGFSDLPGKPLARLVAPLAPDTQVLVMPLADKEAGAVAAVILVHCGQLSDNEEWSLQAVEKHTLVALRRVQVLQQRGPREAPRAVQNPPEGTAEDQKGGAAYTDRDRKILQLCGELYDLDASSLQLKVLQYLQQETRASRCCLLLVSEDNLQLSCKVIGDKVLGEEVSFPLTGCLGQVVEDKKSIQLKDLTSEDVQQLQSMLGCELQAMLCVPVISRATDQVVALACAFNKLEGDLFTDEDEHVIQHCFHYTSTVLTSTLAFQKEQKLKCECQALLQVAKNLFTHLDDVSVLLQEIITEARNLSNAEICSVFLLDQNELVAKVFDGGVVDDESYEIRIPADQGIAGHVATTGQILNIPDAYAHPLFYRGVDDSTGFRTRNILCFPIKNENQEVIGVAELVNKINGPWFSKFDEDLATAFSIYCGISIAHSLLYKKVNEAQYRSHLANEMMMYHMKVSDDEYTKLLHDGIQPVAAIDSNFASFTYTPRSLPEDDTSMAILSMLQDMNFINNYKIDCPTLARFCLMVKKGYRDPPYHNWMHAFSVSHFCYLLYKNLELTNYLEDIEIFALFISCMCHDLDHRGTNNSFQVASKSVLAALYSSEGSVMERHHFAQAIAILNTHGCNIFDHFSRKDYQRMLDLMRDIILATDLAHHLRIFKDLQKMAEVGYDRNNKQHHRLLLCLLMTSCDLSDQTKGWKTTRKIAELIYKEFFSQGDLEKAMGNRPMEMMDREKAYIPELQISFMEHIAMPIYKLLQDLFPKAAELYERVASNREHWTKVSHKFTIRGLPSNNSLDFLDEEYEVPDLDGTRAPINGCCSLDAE

[1] = Pharmacokinetics in mouse brain tissue and plasma; assay type: in vivo, male BALB/c mice
Method in brief: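 Test compound was dosed at 50 mg/kg p.o. in 0.05% aqueous methylcellulose. Plasma (retro-orbital blood, heparin) and brain were taken at 0, 0.25, 0.5, 1, 2 and 4 h, with 3 mice per time point. Brain was rinsed in cold saline and homogenised in methanol. LC/MS/MS used an internal standard and 1/x2-weighted linear regression. Penetration was expressed as brain/plasma Cmax and AUC ratios.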

[2] = tested on: LTP in slices from APP/PS1 mice; test: LTP in hippocampal slices from APP/PS1 mice; parameters: species or system APP/PS1 mouse; details: 50 nM through bath solution for 10 min prior to θ-burst
PDE5 = PDE5 (Homo sapiens, UniProt O76074); test: PDE enzyme assay; assay type: biochemical; details: ratio IC50 PDE5 / IC50 PDE5

Row | SMILES | PDEX/PDE5 (PDE8) (PDE8) | IC50 (PDE7) [µM] | PDEX/PDE5 (PDE7) (PDE7) | IC50 (PDE3) [µM] | PDEX/PDE5 (PDE3) (PDE3) | PDEX/PDE5 (PDE10) (PDE10) | Errors in the 2-day RAWM test (APP/PS1 mice) | PDEX/PDE5 (PDE9) (PDE9) | IC50 (PDE4) [µM] | PDEX/PDE5 (PDE4) (PDE4) | IC50 (PDE1) [µM] | PDEX/PDE5 (PDE1) (PDE1) | PDEX/PDE5 (PDE11) (PDE11) | PDEX/PDE5 (PDE2) (PDE2) | Blood brain barrier penetration [1] | Effect on LTP in WT slices [2] | PDEX/PDE5 (PDE5) (PDE5)
1 | COc1ccc(CNc2c(CO)cnc3c(C4CC4)cc(C#N)cc23)cc1Cl [7a, 4-[(3-chloro-4-methoxybenzyl)amino]-8-cyclopropyl-3-(hydroxymethyl) quinoline-6-carbonitrile] | >10^4 | > 10 | >10^4 | > 10 | >10^4 | >10^4 | less than 2 errors | >10^4 | > 10 | >10^4 | > 10 | >10^4 | >10^4 | >10^4 | readily crosses the blood brain barrier | no effect | 1
2 | COc1ccc(CNc2c(CO)cnc3c(N(C)C)cc(C#N)cc23)cc1Cl [7b, 4-[(3-chloro-4-methoxybenzyl)amino]-8-(N,N-dimethylamino)-3-(hydroxymethyl) quinoline-6-carbonitrile] | >10^4 | > 10 | >10^4 | > 10 | >10^4 | >10^4 | – | >10^4 | > 10 | >10^4 | > 10 | >10^4 | >10^4 | >10^4 | – | – | 1
